Results published in paper PMC8992017 (Journal of medicinal chemistry, 2019).
“Also recorded” adds a separate entry of the source.

How the values were obtained:
[1] = tested on: NF-κB; assay: NF-κB activation in THP1-Blue NF-κB reporter cells; format: cell-based; details: compound 5 μM + LPS, compared with compound 1
In short: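 THP1-Blue NF-κB cells at 10^5/well in RPMI with 10% FBS, pen/strep and Normocin. Test compound (1 mM DMSO stock) was diluted into LPS medium, giving final 5 μM compound ([…]), with LPS co-added. After 20 h, supernatant SEAP was measured colorimetrically with QuantiBlue at 630 nm. Two-point normalized: reference sulfonamide + LPS = 200%, LPS alone = 100%; mean ± SEM.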

[2] = tested on: ISRE; assay: ISRE activity in ISRE-bla THP-1 reporter cells; format: cell-based; details: compound 5 μM + IFN-α, compared with compound 1
In short: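 ISRE-bla THP-1 cells at 5×10^4/well in RPMI with 10% dialyzed FBS, 0.1 mM non-essential amino acids, 1 mM pyruvate and pen/strep. Test compound (1 mM DMSO stock) was diluted in IFN-α medium, giving final 5 μM compound ([…]) and final 100 U/mL IFN-α. Incubation 16 h, then CCF4-AM FRET substrate 3 h at RT in the dark. Excitation 405 nm; background-subtracted 465/535 nm emission ratio. Two-point normalized: reference sulfonamide + IFN-α = 200%, IFN-α alone = 100%; mean ± SEM.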

SMILES	NF-κB activity (in words) [1]	ISRE activity (in words) [2]
CCOc1ccc(S(=O)(=O)N(CCCNC(=O)OC(C)(C)C)c2cc(OC)c(Cl)cc2OC)cc1 [Compound 52, tert-Butyl (3-((N-(4-chloro-2,5-dimethoxyphenyl)-4-ethoxyphenyl)sulfonamido)propyl)carbamate]	reduction in activity	reduction in activity
CCOc1ccc(S(=O)(=O)N(CCCNC(=O)CCCC[C@H]2SC[C@H]3NC(=O)N[C@H]32)c2cc(OC)c(Cl)cc2OC)cc1 [Compound 58, N-(3-((N-(4-chloro-2,5-dimethoxyphenyl)-4-ethoxyphenyl)sulfonamido)propyl)-5-((3aR,4R,6aS)-2-oxohexahydro-1H-thieno[3,4-d]imidazol-4-yl)pentanamide]	equipotent to compound 1	equipotent to compound 1
COc1cc(NS(=O)(=O)c2ccc(C#N)cc2)c(OC)cc1Cl [Compound 19, N-(4-chloro-2,5-dimethoxyphenyl)-4-cyanobenzenesulfonamide]	either weakly active or completely inactive	either weakly active or completely inactive
COc1ccc(S(=O)(=O)Nc2cc(OC)c(Cl)cc2OC)cc1N [Compound 60, 3-Amino-N-(4-chloro-2,5-dimethoxyphenyl)-4-methoxybenzenesulfonamide]	resurgence of activity	resurgence of activity
COc1cc(NS(=O)(=O)c2ccc(N)cc2)c(OC)cc1Cl [Compound 18, 4-Amino-N-(4-chloro-2,5-dimethoxyphenyl)benzenesulfonamide]	either weakly active or completely inactive	either weakly active or completely inactive
CCCc1ccc(S(=O)(=O)Nc2cc(OC)c(Cl)cc2OC)cc1 [Compound 16, N-(4-chloro-2,5-dimethoxyphenyl)-4-propylbenzenesulfonamide]	loss of activity	loss of activity
C#CCOc1ccc(S(=O)(=O)Nc2cc(OC)c(Cl)cc2OC)cc1 [Compound 15, N-(4-chloro-2,5-dimethoxyphenyl)-4-(prop-2-yn-1-yloxy)benzenesulfonamide]	inactive	inactive
CCNC(=O)CCCN(c1cc(OC)c(Cl)cc1OC)S(=O)(=O)c1ccc(OCC)cc1 [Compound 54, 4-((N-(4-chloro-2,5-dimethoxyphenyl)-4-ethoxyphenyl)sulfonamido)-N-ethylbutanamide]	retaining the NF-κB activity	reduction in ISRE activity
CCOc1ccc(S(=O)(=O)Nc2cc(OC)c(Br)cc2OC)cc1 [Compound 7, N-(4-bromo-2,5-dimethoxyphenyl)-4-ethoxybenzenesulfonamide]	retained activity	retained activity; also recorded: slightly skewed ISRE activity
CCOc1ccc(S(=O)(=O)Nc2ccc(Cl)c(OC)c2)cc1 [Compound 4, N-(4-chloro-3-methoxyphenyl)-4-ethoxybenzenesulfonamide]	complete loss of activity	complete loss of activity
CCOc1ccc(S(=O)(=O)N(CCCN)c2cc(OC)c(Cl)cc2OC)cc1.Cl [Compound 55, N-(3-aminopropyl)-N-(4-chloro-2,5-dimethoxyphenyl)-4-ethoxybenzenesulfonamide hydrochloride]	recovered	recovered
C#CCCCN(c1cc(OC)c(Cl)cc1OC)S(=O)(=O)c1ccc(OCC)cc1 [Compound 44, N-(4-chloro-2,5-dimethoxyphenyl)-4-ethoxy-N-(pent-4-yn-1-yl)benzenesulfonamide]	retained activity almost equivalent to that of compound 1	retained activity almost equivalent to that of compound 1
COc1cc(NS(=O)(=O)c2ccc(OC)c(N=[N+]=[N-])c2)c(OC)cc1Cl [Compound 61, 3-Azido-N-(4-chloro-2,5-dimethoxyphenyl)-4-methoxybenzenesulfonamide]	–	inactive
CCOc1ccc(S(=O)(=O)N(CCCNC(=O)CCCC[C@H]2SC[C@H]3NC(=O)N[C@H]32)c2cc(OC)c(N=[N+]=[N-])cc2OC)cc1 [Compound 64, N-(3-((N-(4-azido-2,5-dimethoxyphenyl)-4-ethoxyphenyl)sulfonamido)propyl)-5((3aR,4R,6aS)-2-oxohexahydro-1H-thieno[3,4-d]imidazol-4-yl)pentanamide]	relatively weak activity	relatively weak activity
CCCOc1ccc(S(=O)(=O)Nc2cc(OC)c(Cl)cc2OC)cc1 [Compound 13, N-(4-chloro-2,5-dimethoxyphenyl)-4-propoxybenzenesulfonamide]	weakly active	weakly active
COc1cc(NS(=O)(=O)c2ccccc2OC)c(OC)cc1Cl [Compound 24, N-(4-chloro-2,5-dimethoxyphenyl)-2-methoxybenzenesulfonamide]	none of these molecules was active	none of these molecules was active
CCOc1ccc(S(=O)(=O)N(CCc2ccccc2)c2cc(OC)c(Cl)cc2OC)cc1 [Compound 47, N-(4-chloro-2,5-dimethoxyphenyl)-4-ethoxy-N-phenethylbenzenesulfonamide]	potent analogs	potent analogs
CNC(=O)c1ccc(S(=O)(=O)Nc2cc(OC)c(Cl)cc2OC)cc1 [Compound 30, 4-(N-(4-chloro-2,5-dimethoxyphenyl)sulfamoyl)-N-methylbenzamide]	completely inactive	completely inactive
CCOc1ccc(S(=O)(=O)N(CCCNC(=O)CCCCCNC(=O)c2ccc3c(c2)C(=O)OC32c3ccc(O)cc3Oc3cc(O)ccc32)c2cc(OC)c(Cl)cc2OC)cc1 [Compound 56, N-(6-((3-((N-(4-chloro-2,5-dimethoxyphenyl)-4-ethoxyphenyl)sulfonamido)propyl)amino)-6-oxohexyl)-3’,6’-dihydroxy-3-oxo-3H-spiro[isobenzofuran-1,9’-xanthene]-5-carboxamide]	completely inactive	completely inactive
COC(=O)c1ccc(S(=O)(=O)Nc2cc(OC)c(Cl)cc2OC)cc1 [Compound 26, Methyl 4-(N-(4-chloro-2,5-dimethoxyphenyl)sulfamoyl)benzoate]	–	active
CCOc1ccc(S(=O)(=O)Nc2cc(OC)c(N)cc2OC)cc1 [Compound 10, N-(4-amino-2,5-dimethoxyphenyl)-4-ethoxybenzenesulfonamide]	–	inactive
COc1cc(NS(=O)(=O)c2ccc(Oc3ccccc3)cc2)c(OC)cc1Cl [Compound 22, N-(4-chloro-2,5-dimethoxyphenyl)-4-phenoxybenzenesulfonamide]	–	inactive
CCOc1ccc(S(=O)(=O)Nc2cc(OC)c([N+](=O)[O-])cc2OC)cc1 [Compound 9, N-(2,5-dimethoxy-4-nitrophenyl)-4-ethoxybenzenesulfonamide]	–	inactive
